Only some compounds are listed: those with a hit (about 3.1% of all), similar ones and a draw of the others.
MBD2 inh: inhibitors of MBD2 binding to methylated DNA, primary screen, biochemical, TR-FRET, DNA-binding domain, human. Methyl-CpG-binding domain protein 2 (Homo sapiens), Q9UBB5. MBD2 binding to methylated oligonucleotide. AID 686964, 2013. inhibition, % at 4.4 µM. 0.31% of 370,000 active; in the data active = inhibition above about 13%
UHRF1 MBD2 ctr: UHRF1 methylated DNA binding inhibitors, primary screen, counter-screen for MBD2 inhibitor project, biochemical, TR-FRET, human UHRF1, single concentration; E3 ubiquitin-protein ligase UHRF1 (Homo sapiens), Q96T88; UHRF1 binding to methylated oligo; inhibition, % at 4.4 µM; 0.75% of 370,000 active; in the data active = inhibition above about 21%;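 also: UHRF1 SRA domain binding a hemimethylated CpG hairpin DNA probe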
rCAG RNA binder: binders of r(CAG) RNA repeats, primary screen, biochemical, fluorescence; r(CAG) RNA repeat, TO-PRO-1 dye displacement fluorescence; inhibition, % at 3 µM; 1.3% of 370,000 active; AID 651821, 2012;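 active = inhibition above the plate cutoff, the mean of all test compounds on that plate plus 3 SD, cut at about 35% in these data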;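 also: higher means more dye released from RNA so lower well fluorescence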
CSN deneddyl inh: inhibitors of CSN-mediated cullin deneddylation, primary screen, biochemical, fluorescence polarization, uHTS. COP9 signalosome complex subunit 5 (Homo sapiens), Q92905. inhibition, % at 12.5 µM. 0.38% of 360,000 active. Purified CSN, SCF-Nedd8-OG deneddylation. AID 651999, 2013;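 active = pattern-corrected inhibition above about 35%, with an unprinted fluorescence ratio check between 0.5 and 1.5, limit read from the data, passing the limit was not always enough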
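Detection – fluorescence polarization · System – HEK293T-derived human Csn5 enzyme · Controls – substrate-only high control, full reaction low control · Timing – 90 min, room temperature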
LEDGF integ inh: blockers of LEDGF/p75-dependent integrase strand transfer – biochemical, TR-FRET, high throughput, primary screen; HIV-1 integrase (with human LEDGF/p75); TR-FRET IN-LEDGF/p75 DNA integration, Eu/Cy5; inhibition, % at 3.7 µM; 0.64% of 370,000 active; AID 743269, 2014;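 active = inhibition above the screen-wide mean plus 3 SD, cut at about 13% in these data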;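 also: signal is the Cy5 over europium emission ratio at 671 and 618 nm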
ATG4B inh: ATG4B protease inhibitors, primary screen, biochemical, fluorescence, uHTS. AID 504462, 2011. 0.51% of 340,000 active. inhibition, % at 8.33 µM. ATG4B cleavage of LC3-PLA2, NBD-HPC fluorescence, 1 h. Cysteine protease ATG4B (Homo sapiens), Q9Y4P1; in the data active = inhibition above about 40%
Target sequence (Q9Y4P1 whole entry, looked up): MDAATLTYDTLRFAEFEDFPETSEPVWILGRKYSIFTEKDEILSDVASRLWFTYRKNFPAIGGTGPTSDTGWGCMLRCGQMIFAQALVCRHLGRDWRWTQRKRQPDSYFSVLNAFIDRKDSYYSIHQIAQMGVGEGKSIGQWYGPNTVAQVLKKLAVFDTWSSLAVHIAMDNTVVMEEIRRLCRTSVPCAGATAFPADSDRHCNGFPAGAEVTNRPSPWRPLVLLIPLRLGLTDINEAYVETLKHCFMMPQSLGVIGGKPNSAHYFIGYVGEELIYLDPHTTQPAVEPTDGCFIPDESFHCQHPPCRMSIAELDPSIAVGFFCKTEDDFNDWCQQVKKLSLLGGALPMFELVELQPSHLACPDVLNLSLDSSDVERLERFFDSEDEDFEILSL
IN multimer act: HIV-1 IN multimer formation enhancers, counter-screen for LEDGF/p75 integration inhibitor project, biochemical, TR-FRET; 17% of 2,000 active; activation, % at 7.7 µM; shares compounds with LEDGF integ inh; TR-FRET HIV-1 integrase multimerization; in the data active = activation above about 8.9%
TR-FRET interf: TR-FRET optical interference artefacts, confirmation, artefact control for LEDGF/p75-dependent integration inhibitor project, biochemical, HIV-1 IN multimerization; shares compounds with LEDGF integ inh; inhibition, % at 7.7 µM; 2,000 tested, under 10 active; AID 1053135, 2014; TR-FRET optical interference counterscreen;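 active = inhibition above the mean over all tested compounds plus 3 SD, which no compound reached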
LEDGF integ conf: inhibitors of HIV-1 IN-LEDGF/p75 DNA integration, confirmation, biochemical, TR-FRET. shares compounds with LEDGF integ inh. TR-FRET LEDGF/p75-dependent HIV-1 integration. inhibition, % at 3.7 µM. 36% of 2,000 active; in the data active = inhibition above about 14%
Large screens that a line does not name were inactive (follow-up assays come after a bar, where shown).

O=C(C1CCCN(S(=O)(=O)c2ccc(Br)s2)C1)N1CCN(Cc2ccccc2)CC1 (stereo unspecified)	none (no result: CSN deneddyl inh, ATG4B inh)
N#Cc1c(NC(=O)c2ccccc2)sc2c1CCCCC2	none
CC(COc1ccc(C(F)(F)F)cc1)CN1CCC(C(O)(c2ccccc2)c2ccccc2)CC1 (stereo unspecified)	none (no result: CSN deneddyl inh, ATG4B inh)
CC(C)(C)c1ccc(C(=O)Nc2cc(Cl)ccc2-c2nn[nH]n2)cc1	none (no result: rCAG RNA binder, CSN deneddyl inh, ATG4B inh)
CCOC(=O)[C@]12CCCCC/C=C\1N(CCc1ccc(Cl)cc1)C(=O)[C@H]2CC(=O)NCCCOC	none (no result: CSN deneddyl inh, ATG4B inh)
C/C(=N\NC(=O)c1ccccc1[N+](=O)[O-])c1ccc(Br)s1	LEDGF integ inh 58.7 | IN multimer act inactive | TR-FRET interf inactive | LEDGF integ conf inactive
CCc1nnc(N/N=C/c2cc(C)c(C)cc2C)n1N	LEDGF integ inh 57.8 | IN multimer act inactive | TR-FRET interf inactive | LEDGF integ conf inactive
COc1cc(C)cc(C(=O)O)c1C1=C(O)c2cccc(O)c2C(=O)C1=O	UHRF1 MBD2 ctr 23, LEDGF integ inh 18 | IN multimer act 13 | TR-FRET interf inactive | LEDGF integ conf 19
CCOc1ccc(NC(=O)CC(NC(C)=O)c2ccccc2)cc1S(=O)(=O)N1CCCC1 (stereo unspecified)	LEDGF integ inh 14 | IN multimer act inactive | TR-FRET interf inactive | LEDGF integ conf inactive
N/C(=N\c1nc(CSc2nnnn2-c2ccccc2)cc(=O)[nH]1)Nc1ccccc1	none (no result: CSN deneddyl inh, ATG4B inh)
COc1cc(C(=O)NC(=S)N(CCc2ccccc2)CCc2ccccc2)cc(OC)c1OC	LEDGF integ inh 14 | IN multimer act inactive | TR-FRET interf inactive | LEDGF integ conf inactive
C[C@H]1COc2cc(N3CCCC3)ccc2S(=O)(=O)N1	none (no result: CSN deneddyl inh, ATG4B inh)
O=C(Nc1ccccc1N1CCOCC1)c1ccccc1NS(=O)(=O)c1ccc(F)cc1	none
CC1C/C(=C/c2cccs2)C(=O)/C(=C/c2cccs2)C1 (stereo unspecified)	UHRF1 MBD2 ctr 28, LEDGF integ inh 29 | IN multimer act inactive | TR-FRET interf inactive | LEDGF integ conf inactive
COc1ccc(-n2c(SCC(=O)Nc3ccccc3)nc(O)cc2=O)cc1	LEDGF integ inh 53.5 | IN multimer act inactive | TR-FRET interf inactive | LEDGF integ conf inactive
COC(=O)c1sc(S(=O)(=O)Nc2ccc(C)cc2)c(C(=O)OC)c1C	none
Cc1nn(Cc2ccc(Cl)cc2Cl)c(C)c1NC(=O)c1ccc(COc2cc(Cl)ccc2Cl)o1	LEDGF integ inh 24 | IN multimer act inactive | TR-FRET interf inactive | LEDGF integ conf inactive
COC(=O)c1cc(S(=O)(=O)N2CCCN(C(C)=O)CC2)cn1C	none (no result: CSN deneddyl inh, ATG4B inh)
Cc1cc(N2CCOc3ccccc32)nc2ccccc12	none (no result: rCAG RNA binder, CSN deneddyl inh, ATG4B inh)
COC(=O)[C@]12C[C@H](CC(=O)NCc3cccc4ccccc34)C(=O)N(Cc3ccco3)C1=C[C@H](C1CCCC1)O[C@@H]2C	none (no result: CSN deneddyl inh, ATG4B inh)
Cc1c(F)cccc1NC(=O)CCCCCC1NC(=O)NC1C (stereo unspecified)	LEDGF integ inh 77.6 | IN multimer act inactive | TR-FRET interf inactive | LEDGF integ conf 88.9
COc1ccc(C(=O)NC(=S)N(Cc2ccccc2)Cc2ccccc2)cc1	LEDGF integ inh 15 | IN multimer act inactive | TR-FRET interf inactive | LEDGF integ conf inactive
CCCCCC[C@H](CN(CCCC)S(C)(=O)=O)c1ccccc1	none (no result: CSN deneddyl inh, ATG4B inh)
COC(=O)[C@]12C[C@H](CC(=O)NCc3ccc(C)o3)C(=O)N(CCc3ccc(OC)c(OC)c3)C1=C[C@H](COCc1ccccc1)O[C@@H]2C	none (no result: CSN deneddyl inh, ATG4B inh)
COCCN1C(=O)CN(S(C)(=O)=O)CC1(C)C(=O)NCc1ccccc1 (stereo unspecified)	LEDGF integ inh 14.3 (no result: ATG4B inh) | IN multimer act inactive | TR-FRET interf inactive | LEDGF integ conf inactive
CC(C)CN(C(=O)COc1ccc2ccc(=O)oc2c1)C1CCS(=O)(=O)C1 (stereo unspecified)	none
COC(=O)Cc1ccc(NC(=S)Nc2ccc(N3CCOCC3)cc2)cc1	LEDGF integ inh 13.5 | IN multimer act inactive | TR-FRET interf inactive | LEDGF integ conf inactive
COC(=O)[C@H]1C[C@@]2(N3CCCCC3)c3ccccc3N[C@H]2N1S(=O)(=O)c1ccc([N+](=O)[O-])cc1	none (no result: CSN deneddyl inh, ATG4B inh)
Cc1ccc(S(=O)(=O)c2nc(-c3ccco3)oc2SC(C)C)cc1	LEDGF integ inh 16 | IN multimer act inactive | TR-FRET interf inactive | LEDGF integ conf inactive
CCCC(=O)OC12CCCN(C1)/C(=C/c1ccccc1)C2 (stereo unspecified)	none (no result: CSN deneddyl inh, ATG4B inh)
Cc1cccc(NC(=S)Nc2ccc(N3CCOCC3)cc2)c1C	LEDGF integ inh 20.9 | IN multimer act inactive | TR-FRET interf inactive | LEDGF integ conf inactive
O=C1/C(=C/c2cccnc2)SC(=S)N1CC1CCCO1 (stereo unspecified)	none
Oc1ccc(NC(=S)Nc2ccc(O)cc2)cc1	LEDGF integ inh 16.7 | IN multimer act inactive | TR-FRET interf inactive | LEDGF integ conf inactive
Cc1ccc(S(=O)(=O)N2[C@@H](c3ccc4c(c3)OCO4)C(C(=O)O)=C[C@H]2C(C)(C)C)cc1	none
Cc1nnc(N/N=C/c2c(Cl)cccc2Cl)n1N	LEDGF integ inh 35.3 | IN multimer act inactive | TR-FRET interf inactive | LEDGF integ conf inactive
COc1cccc(OC[C@@H](O)CN2CCC(C(O)(c3ccccc3)c3ccccc3)CC2)c1	none (no result: CSN deneddyl inh, ATG4B inh)
CCN1CCCCC(NC(=O)c2ccccc2)C1=O (stereo unspecified)	none (no result: CSN deneddyl inh, ATG4B inh)
Nn1c(SCC(=O)N2c3ccccc3Sc3ccc(Cl)cc32)nnc1-c1cc(-c2ccc(F)cc2)n[nH]1	none (no result: CSN deneddyl inh, ATG4B inh)
O=C(Cc1cccs1)N/N=C/C=C/c1ccco1	LEDGF integ inh 17.1 | IN multimer act inactive | TR-FRET interf inactive | LEDGF integ conf 30.8
